Assay outcomes as filed in PubChem BioAssay.
JMJD2C inh: inhibitors of GASC-1 histone demethylase, primary screen, biochemical, fluorescence, DELFIA europium; AID 2099, 2009; inhibition, % at 2.35 µM; GST-JMJD2C(1-420) H3K9me3 demethylation; 0.069% of 330,000 active;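 active = more than half of a compound's replicate wells show inhibition beyond 50%, single wells judged on their own value; inconclusive = some, but no more than half, of replicates pass 50% inhibition; inactive = no replicate passes 50% inhibition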;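 also: signal counts dimethyl H3K9 product captured on neutravidin plate; 0% = median of DMSO wells and 100% = 0.3 times that DMSO median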
UCH37 inh: inhibitors of human UCH37 deubiquitinase, primary screen, biochemical, Ub-AMC cleavage, fluorescence; Ubiquitin carboxyl-terminal hydrolase isozyme L5 (Homo sapiens), Q9Y5K5; purified proteasome/UCH37; inhibition, % (concentration not given with the values); 0.33% of 330,000 active; AID 588478, 2011;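 active = mean inhibition over replicate wells above about 20%, limit read from the data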;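 also: 0% = compound-free wells with enzyme and 100% = wells lacking proteasome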
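Material: human UCH37 enzyme supplied as purified proteasome complex. Measure: % inhibition of Ub-AMC cleavage fluorescence. Medium: pH 7.4 Tris-HCl (50 mM) with ovalbumin, ATP-MgCl2, DTT. Times: 30 min preincubation with enzyme, 25 min cleavage at room temperature. Detection: AMC fluorescence intensity at 355/460 nm.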
APOBEC3G inh: APOBEC3G DNA deaminase inhibitors, primary screen, biochemical, fluorescence, single-stranded DNA substrate, uHTS; inhibition, % at 20 µM; DNA dC->dU-editing enzyme APOBEC-3G (Homo sapiens), Q9HC16; AID 493012, 2011; 0.28% of 330,000 active; recombinant A3G, ssDNA deamination FAM/TAMRA fluorescence;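 active = inhibition of at least 40% at 20 µM, with no more than 30% in the related APOBEC3A deaminase screen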;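 also: plate controls were DMSO wells with A3G for no effect and wells lacking A3G enzyme for full effect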
Target sequence (Q9HC16 whole entry, looked up): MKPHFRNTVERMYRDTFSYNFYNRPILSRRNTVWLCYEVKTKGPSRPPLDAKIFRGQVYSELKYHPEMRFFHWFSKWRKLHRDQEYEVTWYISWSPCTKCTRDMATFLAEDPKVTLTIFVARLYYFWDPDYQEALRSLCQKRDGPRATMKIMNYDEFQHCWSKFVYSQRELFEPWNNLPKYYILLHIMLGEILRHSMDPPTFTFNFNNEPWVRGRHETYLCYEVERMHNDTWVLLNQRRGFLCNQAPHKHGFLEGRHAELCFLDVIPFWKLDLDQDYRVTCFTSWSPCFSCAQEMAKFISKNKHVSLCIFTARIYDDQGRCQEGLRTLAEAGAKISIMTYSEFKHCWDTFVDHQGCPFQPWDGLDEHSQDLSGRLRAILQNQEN
APOBEC3A inh: APOBEC3A ssDNA deaminase inhibitors, primary screen, selectivity assay for APOBEC3G inhibitor project, biochemical, FAM/TAMRA oligo cleavage fluorescence. recombinant A3A, FAM/TAMRA ssDNA deamination fluorescence. AID 493011, 2011. DNA dC->dU-editing enzyme APOBEC-3A (Homo sapiens), P31941. 0.41% of 330,000 active. inhibition, % at 20 µM;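 active = at least 40% inhibition at 20 µM here, with at most 30% in a related deaminase screen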;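 also: plate controls were A3A with DMSO for no effect and wells lacking A3A enzyme for full effect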
Target sequence (P31941 whole entry, looked up): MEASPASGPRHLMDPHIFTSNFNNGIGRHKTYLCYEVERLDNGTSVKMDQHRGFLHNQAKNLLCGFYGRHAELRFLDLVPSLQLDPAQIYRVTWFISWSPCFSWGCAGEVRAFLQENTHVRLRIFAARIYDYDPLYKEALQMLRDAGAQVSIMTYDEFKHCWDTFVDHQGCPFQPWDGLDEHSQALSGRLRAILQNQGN
Active calls of the source: *; ? = inconclusive; . = no result given. Hits are enriched below; roughly 0.97% of the tested compounds scored in any of these assays.

SMILES	JMJD2C inh	UCH37 inh	APOBEC3G inh	APOBEC3A inh
C#C[C@@]1(O)CCC2C3CCC4=CC(=NOCC(=O)NC(C(=O)NC(CC(C)C)C(=O)O)C(C)C)CC[C@]4(C)C3CC[C@@]21C (stereo not given in full)	.	1	.	.
CCCCOc1ccc(CC2C(=O)N(C)C(=O)N(C)C2=O)cc1	45	29*	-4	0
COC(=O)C1=C(c2ccc(Cl)c(C(F)(F)F)c2)C[C@@H]2CC[C@H]1N2C(=O)NCCO	-8	33*	-11	-2
O=c1[nH]c(O)c(C=NC2CCCCC2)c(=O)[nH]1	4	3	-4	-1
Cc1ccc2nc3c(cc2c1)CC1(C(=O)N(C)C(=O)N(C)C1=O)C1CCCCN31 (stereo not given)	56*	-47	0	-2
CNC(=O)OCCc1nccn1C	-12	4	-1	-1
NC(=NN=Cc1ccc(-c2ccc(O)c(C(=O)O)c2)o1)N[N+](=O)[O-]	.	22*	.	.
COC(=O)c1ccccc1-n1c(C)nc2ccccc2c1=O	.	3	-7	-1
CC(C)CC(=NO)c1cn(C)c2ccccc12	.	4	.	.
CN1C(=O)/C(=C\c2ccc(N3CCCCC3)o2)C(=O)NC1=S	10	22*	-2	2
CC(=O)N1CCN(c2ccc([N+](=O)[O-])cc2C=C2C(=O)NC(=O)NC2=O)CC1	?	8	-7	0
O=c1[nH]c(=O)n(CCc2ccc(F)cc2)c(O)c1C=NCCCn1ccnc1	2	26*	1	1
O=[N+]([O-])c1ccc(N2CCCC2)cc1NN=C1CN2CCC1CC2	.	22*	.	.
Cc1ccc(-n2c(O)c(/C=N/Nc3ccccc3)c(=O)[nH]c2=O)cc1C	3	4	5	-3
CC[N+]12CCC(CC1)C(=C(c1ccccc1)c1ccccc1)C2	-7	1	-3	2
CCC12CN3CCN(CC(C3)C1=NO)C2	.	2	.	.
C=CCn1c(O)c(C=Nc2c(C)n(C)n(-c3ccccc3)c2=O)c(=O)[nH]c1=O	5	20*	1	-2
CC12CC[C@H]3[C@@H](CCC4(O)C[C@H](O)CCC34C=NNC(=O)c3ccccc3F)C1(O)CCC2C1=CC(=O)OC1 (stereo not given in full)	.	1	.	.
CN1CCN(c2ccc(/C=C3\C(=O)NC(=S)N(c4cccc(Br)c4)C3=O)o2)CC1	4	21*	-6	-2
Cc1cccc(N2C(=O)NC(=O)/C(=C\C=C\c3ccco3)C2=O)c1	1	1	61	60
CCn1nc(-c2ccccc2)nc2c(=O)n(C)c(=O)nc1-2	-3	99*	-7	-4
CC12CC[C@H]3[C@@H](CCC4(O)C[C@H](O)CCC34C=NNC(=O)c3ccccc3O)C1(O)CCC2C1=CC(=O)OC1 (stereo not given in full)	.	-5	.	.
NC(=NCCCC(NC(=O)CNC(=O)c1ccccc1)C(=O)O)N[N+](=O)[O-] (stereo not given)	.	4	.	.
CCOC(=O)N1CCC(NC(=O)CCc2nc(C3=CCN(C)CC3)no2)CC1	53*	2	-7	-2
COCc1cc(OC(=O)N(C)C)nc2c1c(C)nn2C	63*	-16	-8	-3
SMILES	JMJD2C inh	UCH37 inh	APOBEC3G inh	APOBEC3A inh
C[C@]12CC[C@@H]3c4ccc(O)c(O)c4CC[C@H]3[C@@H]1CC[C@@H]2O	?	1	64*	-1
Cn1c(O)c(C=NC2CCCCC2)c(=O)[nH]c1=S	4	22*	-8	-5
COc1nc(NC(C)C)nc(NC(C)C)n1	-6	30*	-2	-17
Cc1cccc(N2C(=O)NC(=O)/C(=C/c3ccc([N+](=O)[O-])o3)C2=O)c1	55*	21*	.	.
O=[N+]([O-])c1ccc(O)c([N+](=O)[O-])c1	-23	8	-8	-1
Cc1cc(OC(=O)N(C)C)nc2c1c(C)nn2C	-2	-1	1	4
CCN1CCN(c2ccc([N+](=O)[O-])cc2C=C2C(=O)NC(=O)NC2=O)CC1	57*	.	-2	0
CCOc1ccc(C=C2C(=O)NC(=S)NC2=O)cc1OCC	.	2	.	.
O=c1[nH]c(O)c(N=Nc2cc([N+](=O)[O-])ccc2O)c(=O)[nH]1	-10	23*	.	.
CNC(=O)ON=C(C)Cc1nnn(-c2cc(C)on2)n1	.	1	.	.
CCOc1cc(C=C2C(=O)NC(=O)NC2=O)ccc1OS(=O)(=O)c1ccccc1	3	20*	-7	-5
O=c1c2ccccc2nc(-c2ccccc2)n1-n1cccc1	-1	24*	-2	2
CNC(=S)NN=C1C2CN3CCN(C2)CC1(c1ccccc1)C3	.	3	.	.
CC1Oc2cc3c(-c4c(O)cc(O)c5c(O)c6c(cc45)OC(C)C(C)C6=O)c(O)cc(O)c3c(O)c2C(=O)C1C (stereo not given)	11	40*	9	14
CN1C(=O)C(Cc2ccsc2)C(=O)N(C)C1=O	74*	2	-4	-17
COc1ccc(OC)c(N2C(=O)/C(=C/c3ccco3)C(=O)NC2=S)c1	31	52*	88	99
CC(=Nc1ccc2c(c1)CCC2)c1c(O)n(C)c(=O)n(C)c1=O	5	32*	-3	-3
ON=C1/C(=C\c2ccccc2)N2CCC1CC2	.	3	.	.
COc1cc(Br)cc(CN2CCN(C)CC2)c1O	59*	0	-5	-3
CCOC(=O)c1cc(CC)sc1N=CC1C(=O)NC(=S)NC1=O	.	5	.	.
CCCCc1nc2ccccc2c(=O)n1-c1ccccc1[N+](=O)[O-]	-6	24*	-2	3
O=[N+]([O-])C=C1NCCN1Cc1ccc(Cl)nc1	.	5	.	.
O=C1NC(=O)N(CCNc2ncc(C(F)(F)F)cc2Cl)C(=O)C1C=NOCc1c(F)cccc1Cl (stereo not given)	.	-3	.	.
CCOC(=O)C(O)(c1cn(C)c2ccccc12)C(F)(F)F (stereo not given)	8	3	0	1
CCc1nc2ccccc2c(=O)n1-c1ccccc1[N+](=O)[O-]	8	1	-8	-4
Cc1onc(-c2c(Cl)cccc2Cl)c1C(N)=NOC(=O)N(C)C	.	1	.	.
C[N+]1(C)C2CC[C@H]1CC(OC(=O)C(CO)c1ccccc1)C2 (stereo not given in full)	.	5	-4	-2
COc1ccccc1CC1C(=NO)C2CCN1CC2 (stereo not given)	.	3	.	.
COC(=O)C1=C(c2cc3ccccc3o2)C[C@@H]2CC[C@H]1N2C(=O)N1CCOCC1	3	27*	-7	-1
OCCN(CC#CC(O)(c1ccccc1)C1CCCC1)CCO (stereo not given)	3	32*	-4	-2
